Test results taken from ChEMBL document CHEMBL1157537 (J Med Chem, 2008).
The source made the active and inactive calls. The calls are words filed in the database; no cut-off is given here.

How the values were obtained:
[1] = biological target: T1, Glucocorticoid receptor (Homo sapiens) (UniProt P04150); test: Agonist activity at human glucocorticoid receptor relative to Dexamethasone; format: functional
T1 sequence (whole entry): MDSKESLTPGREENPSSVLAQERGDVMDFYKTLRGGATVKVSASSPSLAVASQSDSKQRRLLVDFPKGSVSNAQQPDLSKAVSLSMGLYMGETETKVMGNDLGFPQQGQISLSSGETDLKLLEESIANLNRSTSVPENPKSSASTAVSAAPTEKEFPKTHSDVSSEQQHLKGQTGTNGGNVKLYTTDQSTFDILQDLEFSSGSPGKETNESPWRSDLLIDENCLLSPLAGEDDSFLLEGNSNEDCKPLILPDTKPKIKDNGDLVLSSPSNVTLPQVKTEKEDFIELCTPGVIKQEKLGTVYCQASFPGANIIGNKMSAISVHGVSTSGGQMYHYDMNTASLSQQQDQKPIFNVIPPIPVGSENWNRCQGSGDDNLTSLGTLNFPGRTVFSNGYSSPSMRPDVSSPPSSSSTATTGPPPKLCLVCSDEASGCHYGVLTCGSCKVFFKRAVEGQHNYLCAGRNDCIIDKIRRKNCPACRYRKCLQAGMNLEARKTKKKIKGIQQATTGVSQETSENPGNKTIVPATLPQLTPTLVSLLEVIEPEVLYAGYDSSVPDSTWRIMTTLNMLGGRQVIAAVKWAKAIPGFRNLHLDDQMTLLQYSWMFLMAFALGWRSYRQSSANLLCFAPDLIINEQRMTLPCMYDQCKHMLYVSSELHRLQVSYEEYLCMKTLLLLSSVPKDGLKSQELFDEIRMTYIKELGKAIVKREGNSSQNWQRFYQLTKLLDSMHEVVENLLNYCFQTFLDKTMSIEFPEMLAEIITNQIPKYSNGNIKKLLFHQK

[2] = species on record: Rattus norvegicus; test: Progestational activity in estrone-treated ovariectomized rat assessed as effect on uterine epithelial cell height; format: functional, organism-based
Method in brief: (§1)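 Ovariectomized rats were treated with estrone, alone or combined with test progestin, and compared with vehicle and estrone-only groups. Endpoints were uterine epithelial cell height, vaginal epithelial thickness and mammary alveolar bud proliferation.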

[3] = system: Rattus norvegicus; test: Inhibition of ovulation in rat assessed as reduction in number of ova at 0.25 to 2.0 mg/kg, po for 5 days; format: functional, organism-based
Method in brief: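 Female rats (n = 6 per group) received vehicle or progestin for 5 days at 0.25, 1.0 or 2.0 mg/kg. The number of ova per rat and the number of rats ovulating were then determined.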

[4] = biological target: T2, Progesterone receptor (Homo sapiens) (UniProt P06401); test: Agonist activity at human progesterone receptor in human T47D cells assessed as alkaline phosphatase activity relative to progesterone; format: functional, cell-based
T2 sequence (whole entry): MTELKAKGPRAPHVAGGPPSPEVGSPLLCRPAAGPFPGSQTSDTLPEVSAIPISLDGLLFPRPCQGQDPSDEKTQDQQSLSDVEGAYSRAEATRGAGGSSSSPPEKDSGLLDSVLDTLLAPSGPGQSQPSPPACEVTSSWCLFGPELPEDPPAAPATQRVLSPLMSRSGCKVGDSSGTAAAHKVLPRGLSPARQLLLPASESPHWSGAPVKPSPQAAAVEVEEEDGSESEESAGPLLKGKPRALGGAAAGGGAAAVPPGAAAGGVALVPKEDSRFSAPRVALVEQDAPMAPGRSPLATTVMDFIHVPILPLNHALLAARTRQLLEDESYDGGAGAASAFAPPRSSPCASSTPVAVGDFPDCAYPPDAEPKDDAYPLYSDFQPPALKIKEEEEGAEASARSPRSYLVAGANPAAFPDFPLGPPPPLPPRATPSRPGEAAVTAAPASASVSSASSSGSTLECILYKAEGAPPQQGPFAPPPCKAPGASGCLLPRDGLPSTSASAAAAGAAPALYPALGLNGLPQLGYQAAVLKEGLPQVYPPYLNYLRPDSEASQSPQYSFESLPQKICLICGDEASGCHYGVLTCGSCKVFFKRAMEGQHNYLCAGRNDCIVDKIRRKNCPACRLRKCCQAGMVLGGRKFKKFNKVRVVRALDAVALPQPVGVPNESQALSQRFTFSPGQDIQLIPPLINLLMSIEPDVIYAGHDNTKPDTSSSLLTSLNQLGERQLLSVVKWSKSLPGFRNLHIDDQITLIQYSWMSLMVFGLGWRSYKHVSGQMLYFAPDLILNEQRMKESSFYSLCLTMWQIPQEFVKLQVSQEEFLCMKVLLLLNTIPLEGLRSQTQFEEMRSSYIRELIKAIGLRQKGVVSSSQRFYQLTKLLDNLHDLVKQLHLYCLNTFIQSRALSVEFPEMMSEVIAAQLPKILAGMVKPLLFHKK

[5] = biological target: T2, Progesterone receptor (Homo sapiens); test: Agonist activity at human progesterone receptor relative to progesterone; format: functional
[6] = species on record: Rattus norvegicus; test: Progestational activity in estrone-treated ovariectomized rat assessed as reduction of breast alveolar bud proliferation; format: functional, organism-based; method in brief: as §1
[7] = species on record: Rattus norvegicus; test: Progestational activity in estrone-treated ovariectomized rat assessed as effect on vaginal epithelial thickness; format: functional, organism-based; method in brief: as §1
[8] = biological target: T3, Mineralocorticoid receptor (Homo sapiens) (UniProt P08235); test: Agonist activity at human mineralocorticoid receptor relative to aldosterone; format: functional
T3 sequence (whole entry): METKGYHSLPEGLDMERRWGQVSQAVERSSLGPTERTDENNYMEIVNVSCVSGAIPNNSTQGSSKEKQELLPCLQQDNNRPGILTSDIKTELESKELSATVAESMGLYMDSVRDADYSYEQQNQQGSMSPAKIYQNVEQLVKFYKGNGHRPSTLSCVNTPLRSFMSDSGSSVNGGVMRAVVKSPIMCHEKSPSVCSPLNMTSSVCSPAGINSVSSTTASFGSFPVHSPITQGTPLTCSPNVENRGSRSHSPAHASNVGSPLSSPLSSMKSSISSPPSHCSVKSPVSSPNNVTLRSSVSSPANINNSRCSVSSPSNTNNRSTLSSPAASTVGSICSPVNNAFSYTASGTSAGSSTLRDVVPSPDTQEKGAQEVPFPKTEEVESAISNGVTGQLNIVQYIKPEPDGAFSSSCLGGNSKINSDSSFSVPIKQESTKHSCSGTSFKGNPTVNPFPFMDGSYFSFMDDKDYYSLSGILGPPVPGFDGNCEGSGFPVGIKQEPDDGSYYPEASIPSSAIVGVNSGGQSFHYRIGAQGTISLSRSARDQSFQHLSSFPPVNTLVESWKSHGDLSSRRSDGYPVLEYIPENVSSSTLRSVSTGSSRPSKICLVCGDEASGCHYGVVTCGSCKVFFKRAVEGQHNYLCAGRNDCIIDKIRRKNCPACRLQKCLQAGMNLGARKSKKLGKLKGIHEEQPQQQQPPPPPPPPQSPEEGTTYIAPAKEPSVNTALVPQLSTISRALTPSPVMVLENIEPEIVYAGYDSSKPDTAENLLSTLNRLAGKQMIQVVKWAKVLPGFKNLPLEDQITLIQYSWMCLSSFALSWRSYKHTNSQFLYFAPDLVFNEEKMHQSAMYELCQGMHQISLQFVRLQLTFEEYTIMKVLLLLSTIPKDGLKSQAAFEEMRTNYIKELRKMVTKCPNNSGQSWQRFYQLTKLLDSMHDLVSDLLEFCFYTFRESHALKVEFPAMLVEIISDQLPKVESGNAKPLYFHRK

SMILES: CC1=C[C@@H]([C@@H]2Oc3c(F)cc(F)cc3-c3ccc4c(c32)C(C)=CC(C)(C)N4)CCC1 (stereo in doubt; (-)-5c)
- Efficacy [1]: 6%
- Activity [2]: Active
- Activity [3]: Active
- Efficacy [4]: 55%
- Efficacy [5]: 145%
- Activity [6]: Active
- Activity [7]: Active
- Efficacy [8]: 8%
